Measurements taken from article PMC6619501 (Nature microbiology, 2018).

Columns and labels:
IκBα phosphorylation = experiment: Immunoblot analysis of p-IκBα in A.f-infected BMDMs; assay type: cell-based, mouse; settings: unprimed WT BMDMs incubated with NF-κB inhibitor during fungal infection
How it was run: (§1)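 Bone-marrow-derived macrophages from C57BL/6-background mice, 3×10^6 cells in DMEM with 10% FBS and 1% penicillin–streptomycin, left unprimed and given the NF-κB inhibitor class test compound. They were then infected with A. fumigatus A1160 conidia (malt-agar slants, 1 week) at MOI 20. Cells were lysed in 1× RIPA, and 15 μg protein was separated by SDS-PAGE, transferred to PVDF and probed for p-IκBα, total IκBα and IRF1 with HRP detection. Representative of ≥3 independent experiments.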

IRF1 = experiment: Immunoblot analysis of IRF1 in A.f-infected BMDMs; assay type: cell-based, mouse; settings: unprimed WT BMDMs incubated with NF-κB inhibitor during fungal infection
How it was run: as §1

## Cc1ccc(S(=O)(=O)/C=C/C#N)cc1 [Bay 11-7082]
IκBα phosphorylation
  phosphorylation of IκBα: reduced
IRF1
  IRF1 induction: reduced
